From PubChem BioAssay
Inconclusive results are not listed.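 Rule for the calls, unless noted: active = inhibition over a set limit, the all-compound mean plus 3 SD, in both replicate runs; inconclusive = over that limit in just one replicate run; inactive = at or under that limit in both runs.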

Key:
[1] = S. cerevisiae growth inhibition in permissive medium (OD615), pilot counter-assay for S. cerevisiae lifespan shortening project, permissive growth control (AID 705;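 active = growth inhibition above 25% in both replicates, a cutoff set 3 SD above the mean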); details: OD615, 24 h, at 10 µM, stronger effect = higher value
Outline: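 Timing: 24 h exposure, 30 °C / Material: Saccharomyces cerevisiae strain carrying genetically modified DeaD replicative-lifespan system / Signal: OD at 615 nm / Compound: 10 µM single dose, 0.25% DMSO / Medium: SC raffinose/galactose permissive medium / Evaluation: reduction in yeast growth (OD615)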

[2] = S. cerevisiae growth inhibition in restrictive medium, OD615, pilot screen, restrictive growth control, yeast lifespan reduction project (AID 706;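 active = growth inhibition above a set limit, 3 SD over mean compound inhibition, in both replicates, cut at about 43% in these data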;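 note: modified DeaD lifespan yeast strain shifted to restrictive glucose medium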); details: OD615, 48 h, at 10 µM, stronger effect = higher value
Outline: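 System: Engineered S. cerevisiae DeaD strain | Detection: OD615 | Buffer or medium: CSMM-D glucose medium | Doses: 10 µM compound, 0.25% DMSO | Timing: 4 h pre-growth plus 48 h compound exposure, 30 °C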

[3] = doxorubicin toxicity protection in MRP-1 cells – H69AR cells, CellTiter-Glo, duplicate, MRP-1 activator project, pilot screen (AID 807;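 active = viability increase at or above a cutoff of the median across tested compounds plus 3 SD, cut at about 8.5% in these data, passing the limit was not always enough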;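 note: compound pretreatment 18-22 h then 72 h combined with doxorubicin; 0% = doxorubicin alone and 100% = vehicle without doxorubicin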); details: H69AR viability with doxorubicin, CellTiter-Glo luminescence; at 10 µM; stronger effect = higher value
[4] = RAM pathway blockade in budding yeast – dse1pr::URA3 reporter, 5-FOA selection, pilot screen (AID 869);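 note: 0% = DMSO wells with no growth and 100% = 10 µM 1-NA-PP1 with full growth; RAM network block rescues cells from 5-FOA so hits raise OD615 growth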; details: S. cerevisiae dse1pr::URA3 5-FOA growth, OD615, 2 d; at 10 µM; stronger effect = higher value; strain carries analog-sensitive mutant Cbk1 kinase
[5] = RAM signaling pathway blockade in yeast – S. cerevisiae, Pdr1DBD-CYC8 efflux-inhibited sensitized strain, primary screen (AID 1298;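 active = RAM network inhibition above 8.4% in each of two replicates, 3 SD over the compound average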;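 note: 0% = DMSO untreated cells without growth and 100% = 10 µM 1-NA-PP1 full growth; higher means more yeast growth rescued from 5-FOA killing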); details: S. cerevisiae cbk1-as DSE1-URA3 strain, 5-FOA growth OD615, 2 d; at 50 µM; stronger effect = higher value
[6] = viability of HCT116 without oncogenic beta-catenin – human colon tumor cells, pilot screen (AID 823;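 active = cell viability at or below a set limit in both duplicate runs, the limit being the all-compound median minus 4 SD, cut at about 23% in these data, passing the limit was not always enough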;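 note: 0% = wells killed by 20 µM Hyamine and 100% = untreated DMSO cell wells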); details: HCT116 beta-catenin knockout viability, CellTiter-Glo, 60 h; at 10 µM; stronger effect = lower value
[7] = viability of PTEN-null HCT116 cells – cell-based, HCT116 clonal line, CellTiter-Glo, pilot screen (AID 824;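 active = viability at or below 27.92% in each of two runs, the all-compound median minus 4 SD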;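 note: 0% = 20 µM Hyamine control and 100% = vehicle cell control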); details: HCT116 PTEN-deleted viability, 60 h, at 10 µM, stronger effect = lower value

O=C(CCS(=O)(=O)c1ccccc1)Nc1nc2c(s1)CCCC2
inactive: growth inhibition [1] -16.6% | growth inhibition [2] -17.7% | viability increase [3] -8.89% | inhibition [4] 0.495% | RAM network inhibition [5] 3.5%

Cc1noc(/C=C/N(C)C)c1S(=O)(=O)N1CCCC(C(=O)NCc2ccco2)C1 (stereo not drawn)
inactive: growth inhibition [1] 4.93% | growth inhibition [2] -2.94% | viability [6] 97.6% | viability [7] 92.1% | inhibition [4] 0.86% | RAM network inhibition [5] 4.7%

CCOc1ccc(-c2cc(CCCC(=O)Nc3cccc(OC)c3)no2)cc1
inactive: growth inhibition [1] -6.04% | growth inhibition [2] 3.52% | viability increase [3] -5.12% | inhibition [4] 3.28% | RAM network inhibition [5] 0.05%

CCN(CC)C(=O)C(C)N(C#N)c1nc(NC(C)C)nc(NC(C)C)n1 (stereo not drawn)
inactive: growth inhibition [1] -9.32% | growth inhibition [2] -0.315% | viability increase [3] -3.7% | viability [7] 101% | inhibition [4] 0.715% | RAM network inhibition [5] 2.25%

CCN1CCN(c2cc(C)c3cc(NC(=O)c4ccc(Br)o4)ccc3n2)CC1
inactive: growth inhibition [1] -8.91% | growth inhibition [2] -15.6% | viability increase [3] -8.37% | inhibition [4] 1.75% | RAM network inhibition [5] 0.84%

CCc1ccc(C2CC(c3ccccc3C)n3nc(N)nc3N2)cc1 (stereo not drawn)
inactive: growth inhibition [1] 7.95% | growth inhibition [2] -3.1% | viability [6] 87.5% | viability [7] 79.6% | inhibition [4] 0.19% | RAM network inhibition [5] 6.27%

CC1=C(C(=O)OCc2ccc3c(c2)OCO3)C(c2ccccc2)NC(=O)N1 (stereo not drawn)
inactive: growth inhibition [1] -12% | growth inhibition [2] -9.41% | viability increase [3] -4.88% | inhibition [4] 1.81% | RAM network inhibition [5] 2.03%

Oc1c(C(c2cccs2)N2CCN(c3cccc(Cl)c3)CC2)sc2ncnn12 (stereo not drawn)
inactive: growth inhibition [1] -8.2% | growth inhibition [2] 5.16% | viability [6] 88.1% | viability [7] 90.5% | inhibition [4] 1.94% | RAM network inhibition [5] 3.42%

CSc1nc2c(cnn2-c2ccc(C)c(C)c2)c(=O)[nH]1
inactive: growth inhibition [1] 3.89% | growth inhibition [2] 1.82% | viability increase [3] -8.82% | inhibition [4] 2.08% | RAM network inhibition [5] 0.57%

Cc1nc(N2CCN(Cc3ccc4c(c3)OCO4)CC2)c2oc3ccccc3c2n1
inactive: growth inhibition [1] -0.195% | growth inhibition [2] -1.24% | viability increase [3] -4.93% | inhibition [4] 2% | RAM network inhibition [5] 4.68%

CC1(C)CC(=O)C(C=NC2CC(C)(C)NC(C)(C)C2)=C(O)C1
inactive: growth inhibition [1] -1.6% | growth inhibition [2] -7.89% | viability increase [3] 0.22% | viability [7] 95.5% | inhibition [4] 1.82% | RAM network inhibition [5] 4.6%

COc1cc(C(c2sc3ncnn3c2O)N2CCN(c3ccccc3F)CC2)cc(OC)c1OC (stereo not drawn)
inactive: growth inhibition [1] 1.67% | growth inhibition [2] -0.84% | viability [6] 103% | viability [7] 105% | inhibition [4] 2.5% | RAM network inhibition [5] 5.34%

Cc1ccccc1CN1C(=O)C(O)(CC(=O)c2ccncc2)c2ccccc21 (stereo not drawn)
inactive: growth inhibition [1] -11.4% | growth inhibition [2] -5.55% | viability increase [3] -5.61% | inhibition [4] 1.28% | RAM network inhibition [5] 5.38%

COc1cc(C(=O)N2CCN(c3ccc(C)cc3C)CC2)cc(OC)c1OC
inactive: growth inhibition [1] -4.88% | growth inhibition [2] 2.84% | viability increase [3] -5% | inhibition [4] 0.135% | RAM network inhibition [5] 4.77%

COc1cccc(C(=O)Nc2nnc(-c3ccc(Cl)cc3)o2)c1
inactive: growth inhibition [1] 2.17% | growth inhibition [2] 2.42% | viability increase [3] -3.33% | inhibition [4] 1.6% | RAM network inhibition [5] -1.16%

O=C1C(=O)N(CCCn2ccnc2)C(c2cccnc2)/C1=C(/O)c1ccc(Br)cc1 (stereo not drawn)
inactive: growth inhibition [1] -7.97% | growth inhibition [2] 7.01% | viability increase [3] -0.15% | viability [7] 104% | inhibition [4] 1.9% | RAM network inhibition [5] 4%

CSc1nc(N2CCN(CCO)CC2)c2sc3nc(-c4ccco4)c4c(c3c2n1)CCC4
inactive: growth inhibition [1] -5.56% | growth inhibition [2] -10.7% | viability increase [3] -8.19% | inhibition [4] -1.67% | RAM network inhibition [5] -2.9%

COc1ccc(NC(=O)NCCCN2CCN(c3cc(C)ccc3C)CC2)cc1
inactive: growth inhibition [1] -11.2% | growth inhibition [2] -19.5% | viability increase [3] -6.14% | inhibition [4] 0.485% | RAM network inhibition [5] 2.1%

Cc1cc(N2CCN(S(=O)(=O)c3ccc(Cl)cc3)CC2)c2ccccc2n1
inactive: growth inhibition [1] -3.2% | growth inhibition [2] -2.46% | viability increase [3] -2.62% | inhibition [4] -0.15% | RAM network inhibition [5] 2.74%

CC(C)c1cc(=O)oc2c3c4c(cc12)CCCN4CCC3
inactive: growth inhibition [1] 0.175% | growth inhibition [2] 9.32% | viability increase [3] -4.62% | viability [7] 57.8% | inhibition [4] 1.84% | RAM network inhibition [5] 3.62%

CN1C(=O)C(O)(CC(=O)c2ccccn2)c2cc(Br)ccc21 (stereo not drawn)
inactive: growth inhibition [1] -0.08% | growth inhibition [2] 6.53% | viability increase [3] -7.14% | inhibition [4] 0.9% | RAM network inhibition [5] 3.11%
